CHRM4 antagonist – blocks acetylcholine activation of human M4 receptor. 0.73% of 360,000 active. CHO-hM4 cells, ACh EC80, Fluo-8 calcium fluorescence. AID 624125. inhibition, % at 3 µM;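 active = inhibition above its plate's cutoff, the mean inhibition of sample wells plus 3 SD, cut at about 27% in these data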;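 note: 0% = acetylcholine EC80 with DMSO and 100% = DMSO without agonist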
Target sequence (P08173 whole entry, looked up): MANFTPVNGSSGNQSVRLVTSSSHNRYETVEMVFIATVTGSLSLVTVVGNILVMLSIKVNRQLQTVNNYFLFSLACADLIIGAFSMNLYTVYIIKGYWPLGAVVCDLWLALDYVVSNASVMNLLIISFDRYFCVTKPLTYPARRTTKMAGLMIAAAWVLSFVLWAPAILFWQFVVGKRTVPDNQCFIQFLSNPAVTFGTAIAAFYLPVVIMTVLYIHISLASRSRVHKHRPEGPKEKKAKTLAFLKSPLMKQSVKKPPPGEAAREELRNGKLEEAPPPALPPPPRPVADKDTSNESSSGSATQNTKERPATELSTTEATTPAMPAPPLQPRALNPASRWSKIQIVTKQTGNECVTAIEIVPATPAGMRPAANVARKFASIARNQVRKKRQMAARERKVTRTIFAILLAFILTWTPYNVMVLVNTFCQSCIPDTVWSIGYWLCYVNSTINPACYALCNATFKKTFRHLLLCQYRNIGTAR
CHRM4 agonist – agonists of human muscarinic M4 receptor (CHRM4); P08173; CHO-K1 hM4/Gqi5, Fluo-8 calcium fluorescence; vehicle 0%, full acetylcholine response 100%; activation, % at 3 µM; 0.14% of 360,000 active; AID 624127;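 active = activation above the run mean over all test wells plus 3 SD, cut at about 32% in these data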;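 note: peak over basal fluorescence ratio per well then scaled between controls; 0% = DMSO wells and 100% = acetylcholine at EC100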
TAAR1 antag – antagonists of human TAAR1 | CHO RD-HGA16 TAAR1, Fluo-8 calcium fluorescence, antagonist | inhibition, % at 3 µM | 1.5% of 360,000 active | AID 624466;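 active = inhibition above a per-plate cutoff, the mean inhibition of test compounds on that plate plus 3 SD, cut at about 49% in these data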;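 note: 0% = DMSO plus EC80 beta-PEA response and 100% = DMSO alone without agonist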
Target sequence (Q96RJ0 whole entry, looked up): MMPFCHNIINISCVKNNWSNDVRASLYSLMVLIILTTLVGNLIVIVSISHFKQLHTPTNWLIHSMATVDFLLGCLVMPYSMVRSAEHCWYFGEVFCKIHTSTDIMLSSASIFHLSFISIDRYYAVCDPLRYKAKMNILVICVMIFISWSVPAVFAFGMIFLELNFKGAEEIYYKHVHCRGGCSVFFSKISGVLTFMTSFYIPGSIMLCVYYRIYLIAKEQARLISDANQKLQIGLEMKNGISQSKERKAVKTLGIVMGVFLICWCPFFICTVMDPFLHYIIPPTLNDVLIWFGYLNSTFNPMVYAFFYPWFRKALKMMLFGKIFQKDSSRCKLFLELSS
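System: RD-HGA16 CHO cells with stable hTAAR1 and Gα16 | Probe or stimulus: EC80 β-phenethylamine stimulus | Dosing: 3 µM, single point | Times: Dye loading 75 min at 37 °C, then 30 min room temperature | Measured by: Fluo-8 calcium-sensitive fluorescence | Read-out basis: % inhibition of agonist calcium response | Replicates: n of 1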
CHRM4 PAM – CHRM4 positive allosteric modulation; P08173; 0.4% of 360,000 active; CHO-K1 hM4/Gqi5, Fluo-8 calcium fluorescence, ACh EC20; 0% = ACh EC20, 100% = maximal ACh; AID 624126; activation, % at 3 µM;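 active = activation above its plate's cutoff, the mean activation of sample wells plus 3 SD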
TAAR1 ag – human TAAR1 agonism; CHO RD-HGA16 TAAR1, Fluo-8 calcium fluorescence; vehicle wells 0%, saturating PEA agonist 100%; 0.99% of 360,000 active; activation, % at 3 µM; Q96RJ0;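 active = activation above the mean activation of all test compounds in the run plus 3 SD, cut at about 38% in these data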
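Test system: RD-HGA16 (CHO) cells co-expressing Gα16 and hTAAR1 | Doses: Single dose, 3 µM | Schedule: 17-24 h seeding, 75 min 37 °C dye, 30 min RT | Evaluation: % activation from peak over basal fluorescence ratio, DMSO-to-PEA scaled | Technique: Kinetic Fluo-8 calcium fluorescence | Benchmarks: Low control DMSO, high control PEA (EC100)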
TAAR1 ag conf – human TAAR1 agonism, confirmed. shares compounds with TAAR1 ag. CHO RD-HGA16 TAAR1, Fluo-8 calcium fluorescence; scaled: DMSO 0%, maximal phenethylamine 100%. activation, % at 3 µM. 82% of 2,400 active. AID 651783;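 active = activation above a cutoff set at the run's mean compound activation plus 3 SD, cut at about 39% in these data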
Ga16 ag counter – nonselective agonist in parental cells, TAAR1 agonist counter-screen; CHO-Ga16 parental, Fluo-8 calcium fluorescence; normalized to maximal ATP response, DMSO zero; shares compounds with TAAR1 ag; activation, % at 3 µM; AID 651787; 50% of 2,400 active;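 active = activation above the run cutoff, the mean activation over all tested wells plus 3 SD, cut at about 12% in these data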;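 note: 0% = DMSO wells and 100% = maximal ATP response on the peak over basal ratio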
TAAR1 desens – counter-screen for human TAAR1 agonists: agonists that desensitize TAAR1 | CHO RD-HGA16 hTAAR1, Fluo-8 calcium, beta-PEA response inhibition | shares compounds with TAAR1 ag | 46% of 2,400 active | inhibition, % at 3 µM;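 active = inhibition above the run cutoff, the mean inhibition of all test compounds plus 3 SD, cut at about 49% in these data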;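 note: beta-PEA stimulus applied at its EC80; loss of beta-PEA calcium signal after compound pretreatment read as receptor desensitization; 0% = DMSO with beta-PEA at EC80 and 100% = DMSO alone without agonist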
Ga16 nonsel ant – nonselective Ga16 antagonism, counter-screen. shares compounds with TAAR1 ag. CHO-Ga16 ATP-induced calcium, Fluo-8 fluorescence. inhibition, % at 3 µM. 39% of 2,400 active. AID 651952;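 active = inhibition above the plate's mean compound inhibition plus 3 SD, computed per plate, cut at about 22% in these data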;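 note: 0% = EC80 ATP with DMSO and 100% = DMSO wells without ATP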
Numbers without * were called inactive; . = no result given. In the library only some 3% were active in any assay of this set; here they are far more common.

SMILES | CHRM4 antagonist | CHRM4 agonist | TAAR1 antag | CHRM4 PAM | TAAR1 ag | TAAR1 ag conf | Ga16 ag counter | TAAR1 desens | Ga16 nonsel ant
Cc1ccc(S(=O)(=O)N2CCN(C)CC2)cc1C | 1.4 | 0.1 | -11.4 | -4.0 | 3.8 | . | . | . | .
COc1ccc(NC(=O)CSc2nnnn2Cc2ccccc2)cc1 | -14.4 | 2.9 | 9.3 | 1.7 | 1.8 | . | . | . | .
Cc1ccc(-c2cc(NC(=O)Cc3c[nH]c4ccccc34)ccc2N(C)c2cccnc2)cc1 | . | . | 5.2 | . | 0.5 | . | . | . | .
O=C(Nc1cccc(C(F)(F)F)c1)c1csc(-c2ccncc2)n1 | 18.1 | 0.9 | 16.3 | 4.7 | -1.4 | . | . | . | .
COc1ccccc1CCNC(=O)C(=O)NCC1OCCN1S(=O)(=O)c1ccc(C)cc1 (stereo unspecified) | -7.5 | 3.8 | 37.2 | -0.4 | 62.7* | 76.4* | 1.9 | 58.1* | 4.8
COc1ccc(C23CC4CC(CC(C4)C2)C3)cc1C(=O)NCCN(C)C | 5.7 | 5.6 | 3.0 | -3.0 | 46.4* | 53.5* | 20.6* | 21.7 | 13.2
COC(=O)C1=C(C)N(Cc2ccccc2)C(=NCC(C)C)N[C@H]1c1cccc(C(F)(F)F)c1 | 20.8 | 20.4 | . | 4.8 | . | . | . | . | .
COc1ccc(CN(C)C(=O)[C@@H](Cc2ccccc2)NC(=O)[C@H]2O[C@@H](n3ccc(N)nc3=O)[C@H](O)[C@@H]2O)cc1OC | . | . | -12.7 | . | -0.8 | . | . | . | .
Cc1ccc(C)c(Cn2nnc(C(=O)Nc3ccc4c(c3)OCCO4)c2N)c1 | -4.1 | 22.9 | 66.9* | 6.8 | 102.0* | 105.2* | 54.5* | 63.4* | 29.6*
COc1ccccc1CCNC(=O)C(=O)NCC1OCCN1S(=O)(=O)c1cccs1 (stereo unspecified) | -1.5 | 3.6 | -4.5 | 0.3 | 71.6* | 73.9* | 0.8 | 36.1 | 15.6
Cc1ccc(-c2nc3cccnc3o2)cc1NC(=O)COc1ccc(Cl)cc1C | -3.5 | 0.7 | -0.6 | -2.9 | 7.8 | . | . | . | .
CC(C)NC(=O)C1Cc2c(-c3ccc(Cl)cc3)ccnc2O1 (stereo unspecified) | -3.5 | 0.3 | -3.3 | 7.2 | -1.3 | . | . | . | .
CC1CCN(c2ccc(NC(=O)Cc3ccccc3)cc2)CC1 | 2.7 | 1.3 | 53.1* | 0.2 | 84.2* | -1.1 | 20.1* | 1.3 | 13.0
Cc1ccc(S(=O)(=O)N2CCCCC2)cc1NC(=O)c1cncc(Br)c1 | 5.0 | 3.4 | -6.5 | -2.2 | 6.5 | . | . | . | .
COc1ccc(Cn2c(-c3ccc(C)cc3)nc3c(c(=O)c4ccccc4n3C)c2=O)cc1 | -6.9 | -0.2 | 57.8* | 14.9 | 91.5* | 84.9* | 52.9* | 67.9* | 41.7*
CCOC(=O)C1(CC2CCCCO2)CCN(Cc2cc3ccccc3[nH]2)CC1 (stereo unspecified) | 59.4* | 124.8* | 104.8* | -23.7 | 148.6* | 113.8* | 97.9* | 103.8* | 95.2*
COCCN(C(=O)COC(=O)c1cccnc1Cl)c1c(N)n(Cc2ccccc2)c(=O)[nH]c1=O | 0.9 | 3.2 | -5.7 | 2.6 | 0.3 | . | . | . | .
Nc1ccn([C@@H]2O[C@H](C(=O)NCC(F)(F)F)[C@@H](O)[C@H]2O)c(=O)n1 | -9.3 | 1.1 | -9.3 | 1.3 | 1.1 | . | . | . | .
CC1CCCCC1NC(=O)CSc1nnc(-c2ccco2)n1N (stereo unspecified) | 5.7 | 0.5 | 24.4 | -9.8 | 72.7* | 15.4 | 3.1 | -4.6 | 2.6
O=C(/C=C/c1ccc(O)c([N+](=O)[O-])c1)c1ccc2ccccc2c1 | 0.2 | 1.1 | 39.5 | 1.8 | 65.7* | 31.9 | 38.0* | 23.8 | 19.3
COc1ccccc1CCn1cnc(-c2ccc(Br)cc2)c1C(C)C | 9.7 | -0.8 | 36.1 | -7.4 | 44.5* | 68.3* | 8.7 | 52.9* | 36.8*
Cc1ccc(-c2ccc(CN3C(C(C)C)C(=O)N(Cc4cn(Cc5ccco5)nn4)CCS3(=O)=O)cc2)cc1 (stereo unspecified) | -0.2 | 1.4 | 8.1 | -0.1 | 0.4 | . | . | . | .
C=CCNc1cccc2c1S(=O)(=O)N[C@H](Cc1ccccc1)CO2 | . | . | 12.2 | . | 2.8 | . | . | . | .
COc1ccccc1N1CCN(C(=O)c2ccc(CS(=O)(=O)c3ccccc3OC)o2)CC1 | 3.0 | 13.9 | 37.8 | -10.1 | 58.6* | 58.9* | 21.1* | 55.0* | 33.8*
COCCNc1nc(Nc2ccc(C#N)cc2)c2sccc2n1 | -13.1 | 13.8 | 10.2 | -5.8 | 7.6 | . | . | . | .
SMILES | CHRM4 antagonist | CHRM4 agonist | TAAR1 antag | CHRM4 PAM | TAAR1 ag | TAAR1 ag conf | Ga16 ag counter | TAAR1 desens | Ga16 nonsel ant
COc1ccc(NC(=O)c2ccc(NC3=NC4CS(=O)(=O)CC4S3)cc2)cc1 (stereo unspecified) | -34.1 | 0.6 | -8.6 | 0.9 | 0.2 | . | . | . | .
CC1=NN(c2ccccc2)C(=O)/C1=C\C=C1/N(C)c2ccccc2C1(C)C | -3.9 | 24.9 | 50.5* | -10.2 | 84.4* | 66.9* | 44.6* | 57.3* | 49.0*
O=[N+]([O-])c1cccc(COc2ccccc2CN2CCCCC2)c1 | 0.2 | 0.8 | -1.6 | -2.9 | 1.4 | . | . | . | .
O=C(NCCc1ccccc1)C(=O)NCC1OCCN1S(=O)(=O)c1cc(F)ccc1F (stereo unspecified) | -8.6 | 16.6 | 42.7 | -2.5 | 51.7* | 69.0* | 10.6 | 57.6* | 33.8*
COC(=O)C1=C(C)N(Cc2ccccc2)C(=NCc2ccccc2)N[C@H]1c1cccc(C(F)(F)F)c1 | 20.9 | 10.6 | . | -0.9 | . | . | . | . | .
O=C(NC1CCCCC1)C(=S)NCCc1ccccc1 | -3.6 | 1.2 | 33.0 | -0.3 | 58.1* | 75.7* | 1.5 | 62.1* | 20.4
COCOc1ccc(-c2ncc(OCCN3CCCC3=O)nc2NC(=O)c2cc3ccccc3s2)cc1 | -5.8 | 9.2 | 22.2 | -5.3 | 4.5 | . | . | . | .
O=C(Nc1nnc(-c2ccc(Cl)cc2)o1)c1nc2ccccc2s1 | -3.1 | 0.8 | 29.1 | 0.8 | 92.4* | 84.7* | 70.9* | 49.9* | 54.1*
CCCCc1c(-c2ccccc2Br)ncn1CCc1ccccc1OC | 13.6 | 9.8 | 83.4* | -10.5 | 70.4* | 73.4* | 7.2 | 82.5* | 39.0*
CCN(CC(=O)Nc1ccccc1C(F)(F)F)C(=O)c1cc(-c2ccccc2)nn1-c1ccccc1 | -6.0 | 8.7 | 44.1 | -4.0 | -0.8 | . | . | . | .
O=C(Nc1ccccc1)OCCCCOC(=O)Nc1ccccc1 | 8.2 | 0.5 | 34.5 | 5.4 | 53.8* | 15.3 | 13.8* | 12.0 | 10.4
CCOc1ccc(CC(=NCCc2ccccc2)C2=C(O)CC(C)(C)CC2=O)cc1OCC | -0.3 | -1.5 | 86.6* | -3.8 | 80.6* | 88.5* | 2.8 | 79.3* | 9.6
